# High-throughput results as filed in PubChem BioAssay.
# T cruzi repl: blocks replication of Trypanosoma cruzi; T. cruzi beta-gal in NIH3T3, luminescence, 90 h; hit rate 1.4% among 300,000; inhibition, % (concentration not given with the values);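 active = mean inhibition across valid replicates above about 55%, limit read from the data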;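 note: signal also drops with host cell toxicity which is not excluded here; 0% = plate median of DMSO wells and 100% = zero luminescence signal; higher percent means less beta-gal luminescence so fewer parasites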
#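 Material: NIH/3T3 host cells with β-galactosidase reporter T. cruzi; Input: 5,000 host fibroblasts per well; Medium: DMEM, 2% fetal bovine serum; Compound: 50 nL DMSO compound solution per well; Schedule: 3 h host attachment, then at least 90 h co-culture; Detection: luminescent β-galactosidase signal after 60 min lysis.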
# Efflux pump inh: antifungal efflux pump inhibition, Nile Red retention. S. cerevisiae Candida pump triplex. inhibition, % at 10 µM. hit rate 0.44% among 330,000;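 active = plate passing quality check with inhibition over a set limit, or well fluorescence over plate mean plus 4 SD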;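 note: Nile Red retained in pooled yeast measured as flow cytometry median fluorescence; 0% = buffer negative control and 100% = Enniatin B positive control; higher means more Nile Red kept so more efflux inhibition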
# WT yeast gro inh: growth inhibition of WT yeast, mitochondrial fusion screen; hit rate 2.1% among 190,000; inhibition, % at 10 µM; mitochondrial fusion phenotypic screen, WT strain; AID 1362; in the data active = inhibition above about 58%; tested in S. cerevisiae
# Beta apoptosis: beta cell apoptosis inhibition. hit rate 0.8% among 300,000. INS-1E cytokine-induced death, ATP luminescence, 48 h; percent of positive-control rescue, neutral wells zero. protection from apoptosis, % (test concentration not listed). AID 435005;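 active = Every replicate reaches about 75%, or at least half do and their mean reaches it too, limit read from the data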;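 note: 0% = cytokine-treated negative control wells and 100% = positive control rescue; higher means more ATP so stronger rescue from cytokine killing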
# CSC inhib: cancer stem cell inhibition. cancer stem cell-like cells viability, luminescence. inhibition, % at 7.5 µM. hit rate 1.1% among 300,000. AID 2717; in the data active = inhibition above about 75%; tested in HMLE shEcad cells
# SUMO Mot1 rescue: inhibitors of SUMOylation pathway: yeast Mot1-301 growth rescue | hit rate 1% among 320,000 | AID 2716 | S. cerevisiae Mot1-301 growth rescue, ATP luminescence, 38.5C; percent above DMSO median, 100 means doubled | growth rescue, % at 18.8 µM;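 active = every valid replicate shows activation above 250% relative to neutral control wells; inactive = the rest, any valid replicate at or below 250%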;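 note: OY570 slx delta 5 strain wells were the positive control but not used for scaling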
# Active calls of the source: *; ? = inconclusive; nt = no result shown. Hits are enriched below; roughly 4.8% of the tested compounds scored in any of these assays.
SMILES,T cruzi repl,Efflux pump inh,WT yeast gro inh,Beta apoptosis,CSC inhib,SUMO Mot1 rescue
Cc1ccc(NC(=O)c2cc(N3C(=O)C=CC3=O)ccc2N2CCOCC2)cc1Cl,55*,0,66*,-5,74,179
COc1cc(C(=O)NC2CCCC(C)C2C)ccc1OCC(=O)N1CCOCC1 (configuration not stated),nt,0,nt,-1,6,-3
COc1ccc(OCC(=O)NNC(=O)c2cccc(S(=O)(=O)N(C)C)c2)cc1,-13,0,-10,-10,-11,-1
CCSc1nc2c(c(=O)[nH]1)C(c1cccnc1)C(C(=O)OC)=C(C)N2 (configuration not stated),nt,0,-17,0,1,-4
Cc1nc2ccccc2c(=O)n1/N=C/c1c(O)ccc2oc3c(c12)CCCC3,28,0,-16,93*,82*,45
C/C(=N/NS(=O)(=O)c1cccc([N+](=O)[O-])c1)c1ccncc1,5,0,nt,-13,nt,70
Cc1ccc(C)c(NC(=O)c2cc(-c3ccccc3)nn2-c2ccccc2)c1,-12,-10,74*,-3,89*,-6
Cc1ccc(S(=O)(=O)N(Cc2cc3cc4c(cc3[nH]c2=O)OCCO4)CC2CCCO2)cc1 (configuration not stated),-10,0,1,-2,4,332*
O=C1CC(c2ccccc2F)c2cc3c(cc2N1)CCC3 (configuration not stated),-4,0,10,nt,nt,39
CCN(CC)CCSc1nnc2c3cc(C)ccc3n(Cc3ccccc3)c2n1,58*,0,nt,11,5,-2
O=C(c1ccccc1)c1coc2c1C(=O)c1ccccc1C2=O,-11,0,14,67,36,-4
O=C(COc1ccccc1)NC1CCS(=O)(=O)C1 (configuration not stated),-6,0,-14,-5,0,2
CC(CCCC(C)(C)O)NC(=O)c1cc(COc2ccc3ncccc3c2)on1 (configuration not stated),16,0,-27,88*,-6,-3
O=C(COc1ccccc1/C=C\c1[nH]c(=O)[nH]c(=O)c1[N+](=O)[O-])Nc1ccccc1,55*,0,4,-2,-2,2
CC(C)Cc1nc(C(N)=O)c2[nH]c(=O)n(-c3ccc(F)cc3)c2n1,9,0,6,-1,-16,8
FC(F)(F)c1cnc(N2CCC(=NOCc3ccc(Cl)cc3)CC2)c(Cl)c1,30,0,63*,-2,31,-8
O=C1COc2ccccc2N1Cc1c(F)cccc1Cl,8,0,nt,-3,-6,9
CCCOc1ccc(C(=O)Nc2cc(S(=O)(=O)N3CCOCC3)ccc2N2CCOCC2)cc1,nt,0,nt,7,nt,-9
O=C(Nc1ccc(OC(F)F)c(Cl)c1)Nc1ccc2c(c1)OCO2,12,0,28,9,98*,-22
CCCOc1ccc(-c2c(C(=O)N/N=C/c3ccc(OCC)cc3)nnn2-c2nonc2N)cc1,8,0,7,-1,1,-6
COC(=O)C1=C(CSc2nc3ccccc3o2)NC(=O)NC1c1cc(C)ccc1C (configuration not stated),23,0,75*,-3,-8,-22
COc1ccc(CCNC(=S)Nc2ccc(C)cc2C)cc1,18,0,69*,7,6,13
Cc1ccn2c(Nc3ccccc3C)c(-c3ccncc3)nc2c1,61*,0,-13,-46,-2,-1
CC(=O)Nc1ccc(N(C(=O)Cc2c[nH]c3ccccc23)C(C(=O)NC2CCCCC2)c2ccco2)cc1 (configuration not stated),-4,-7,-24,-1,-11,-5
COc1ccccc1N1CCN(C(=O)c2cccc(S(=O)(=O)N3CCCCCC3)c2)CC1,nt,0,nt,nt,nt,nt
SMILES,T cruzi repl,Efflux pump inh,WT yeast gro inh,Beta apoptosis,CSC inhib,SUMO Mot1 rescue
Cc1ccccc1N=C(NOCc1ccc(Cl)cc1Cl)c1nonc1N,?,0,78*,5,98*,17
CCOC(=O)C1CCN(C2CCN(Cc3nc(-c4ccccc4)no3)CC2)CC1,9,0,-4,-6,15,-11
Cc1ccc(-c2cc3ccccc3nc2N2CCOCC2)cc1,30,0,59*,nt,1,-1
NC(=O)c1ccc(NC(=O)CCCN2C(=O)c3ccccc3C2=O)cc1,-3,0,63*,-2,-17,7
O=C(Nc1cccc2ccccc12)NC1CCCCC1O (configuration not stated),-8,0,nt,5,12,-1
O=S(=O)(Nc1nc2ccccc2s1)c1ccc(Cl)s1,-2,0,-12,81*,52,6
CC(C)NC(=O)Nc1cccc2c1O[C@H](CN(C)S(=O)(=O)c1ccccc1)[C@@H](C)CN([C@H](C)CO)C2=O,nt,0,nt,-3,0,-2
Clc1ccc(OCCN2CCOCC2)cc1,-3,0,nt,-14,38,-2
COc1cc(C(C)=O)ccc1OCc1nnc(-c2ccccc2Br)o1,0,0,nt,3,-21,210
CC(Cc1cccs1)NC(=S)Nc1ccc(Cl)cc1 (configuration not stated),-2,0,67*,5,11,40
CN(C(=O)COC(=O)C1CCN(S(=O)(=O)c2cccs2)CC1)c1ccccc1,-6,0,2,1,-7,nt
CCCc1nc2ccccc2c(C(=O)OCC(=O)Nc2ccc(S(=O)(=O)N3CCOCC3)cc2)c1CC,48,0,-1,8,91*,-5
CCCn1c(N)c(C(=O)CSc2nc(N)cc(=O)[nH]2)c(=O)n(C)c1=O,nt,0,nt,-1,-9,-5
COc1ccc(C(CCN2CCCC(C)C2)c2c(OC)cc(OC)c3c(C)cc(=O)oc23)cc1 (configuration not stated),26,0,nt,8,-1,-14
O=C(NC(Cc1c[nH]c2ccccc12)C(=O)Nc1ccc(OC(F)(F)F)cc1)c1cccs1 (configuration not stated),47,0,88*,1,51,-23
CC(C)C(NC(=O)Nc1ccccc1)C(=O)Nc1cccc(S(=O)(=O)N(C)C)c1 (configuration not stated),-8,0,nt,-6,-7,-2
O=C1c2cccc3cc([N+](=O)[O-])cc(c23)C(=O)N1c1ccccc1O,58*,0,-2,nt,-14,-3
CC(C)CC(c1nnnn1CC1CCCO1)N1CCN(c2cccc(Cl)c2)CC1 (configuration not stated),-1,0,-2,-5,65,6
CC(=NNC(=O)Cn1ccc(C(F)(F)F)n1)c1ccc(-n2ccnc2)cc1,nt,0,nt,-1,45,14
Cc1ccc(N=C(NOCc2ccc(Cl)cc2Cl)c2nonc2N)c(C)c1,?,0,68*,11,1,0
COc1ccc(C(=O)N2CCOC2CNC(=O)C(=O)NCCc2ccc(OC)c(OC)c2)cc1 (configuration not stated),-16,0,nt,-6,-11,-12
CC(/C=N/n1c(-c2ccc(Cl)cc2)n[nH]c1=S)=C\c1ccco1,-13,4,72*,1,15,18
Fc1ccc(-c2cc3nc(-c4ccccc4)cc(N4CCN(CCN5CCOCC5)CC4)n3n2)cc1,55*,nt,-9,nt,nt,nt
CNC(=S)Nc1cccc(S(=O)(=O)NC2=NCCC2)c1,-7,0,14,-2,-4,-3
